The record followed here is ChEMBL document CHEMBL5252634, “Design, synthesis and in vitro cytotoxicity evaluation of indolo-pyrazoles grafted with thiazolidinone as tubulin polymerization inhibitors” (RSC Med Chem, 2023).

In one series the test system is B16-F10. Description: Cytotoxicity against mouse B16-F10 cells assessed as reduction in cell viability measured after 48 hrs by MTT assay. Particulars: B16-F10, 48 h. The format is functional, cell-based. The essentials:
(§1)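 Cells kept in medium with 10% FBS and 1% antibiotic–antimycotic at 37 °C, 5% CO2. Seeded at 3000–4000 cells/well, grown overnight, then given fresh medium with a range of concentrations (diluted from 10 mM DMSO stocks) for 48 h. MTT (0.5 mg/mL) added for 3–4 h at 37 °C. Formazan dissolved in DMSO and absorbance read at 570 nm.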
In general terms: Tetrazolium dyes change colour on reduction, which living cells bring about.

For another series, the system named is HCT-116. Description: Cytotoxicity against human HCT-116 cells assessed as reduction in cell viability measured after 48 hrs by MTT assay. The format is functional, cell-based. Particulars: HCT-116, 48 h. The essentials: as §1
Another series relates to SK-MEL-28. Description: Cytotoxicity against human SK-MEL-28 cells assessed as reduction in cell viability measured after 48 hrs by MTT assay. The format is functional, cell-based. Particulars: SK-MEL-28, 48 h. The essentials:
as §1

Another series relates to A549. Description: Cytotoxicity against human A549 cells assessed as reduction in cell viability measured after 48 hrs by MTT assay. To be noted: A549, 48 h. The class given is functional, cell-based. The method in brief:
as §1

A short description of series [1]: Cytotoxicity against human BEAS-2B cells assessed as reduction in cell viability measured after 48 hrs by MTT assay. The class given is toxicity, cell-based. The method in brief:
as §1

The target of another series is Tubulin (Homo sapiens) (UniProt P68371+Q9H4B7+P0DPH7+P68366+Q13509+Q71U36+P04350+Q3ZCM7+P07437+P68363+Q9BQE3+Q6PEY2+Q13885+Q9BVA1+Q9BUF5). Description: Inhibition of tubulin polymerization (unknown origin) at 3 uM measured after 1 hr relative to control. The class given is protein-complex assay. The method in brief:
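Fluorescence-based tubulin polymerization kit: tubulin, GTP and tubulin glycerol buffer mixed and added to compound (from 10x stocks), enhancer and inhibitor reference standards, and blanks in a plate prewarmed to 37 °C. Read kinetically for 1 h at ex 360/em 450 nm.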

What is called IC50 is the concentration at which inhibition is half-maximal. Regarding `Cn1cc(-c2cc(/N=C3/NC(=O)CS3)n(-c3ccc(C#N)cc3)n2)c2ccccc21`, the IC50 in the series on B16-F10 is > 50 µM; in the series with HCT-116 it was 25.1 µM; in the series with SK-MEL-28 it was 22.7 µM; with A549, 37.2 µM.
Taken in the same sequence, the figures for `O=C1CS/C(=N\c2cc(-c3cn(Cc4ccccc4)c4ccccc34)nn2-c2ccc(Cl)cc2)N1` were > 50 µM, > 50 µM, > 50 µM and 46.4 µM.
For `Cn1cc(-c2cc(/N=C3/NC(=O)CS3)n(-c3cccc(Cl)c3)n2)c2ccccc21`, the IC50 in the series on B16-F10 was > 50 µM; in the series on HCT-116 it was 23.6 µM; with SK-MEL-28, 26.1 µM; in the series on A549, 22.9 µM.
Taken in the same sequence, the figures for `N#Cc1ccc(-n2nc(-c3cn(Cc4ccccc4)c4ccccc34)cc2/N=C2/NC(=O)CS2)cc1` were > 50 µM, 33.1 µM, > 50 µM and 22.3 µM.
For the molecule `CCc1ccccc1-n1nc(-c2c[nH]c3ccccc23)cc1/N=C1/NC(=O)CS1`, the IC50 with B16-F10 was determined as 18.5 µM; in the series on HCT-116, 36.8 µM; with SK-MEL-28 it was 23.2 µM; in the series on A549 it was 25.3 µM. Also, in series [1], the IC50 at 48 h came to 14.8 µM.
Consider `CCc1ccccc1-n1nc(-c2cn(C)c3ccc(Br)cc23)cc1/N=C1/NC(=O)CS1`, for which the IC50 in the series with B16-F10, in the series on HCT-116, in the series on SK-MEL-28 and in the series with A549 was > 50 µM throughout.
In the case of `CCn1cc(-c2cc(/N=C3/NC(=O)CS3)n(-c3ccc(C#N)cc3)n2)c2ccccc21`, the half-maximal inhibitory concentration (IC50) in the series on B16-F10 is 18.6 µM; in the series on HCT-116, > 50 µM; with SK-MEL-28 it was 25 µM; in the series on A549 it was 39.2 µM. Moreover, the IC50 at 48 h in series [1] is > 50 µM.
Take `COc1ccc2c(c1)c(-c1cc(/N=C3/NC(=O)CS3)n(-c3ccc(Cl)cc3)n1)cn2Cc1ccccc1`: the IC50 with B16-F10, in the series with HCT-116, in the series on SK-MEL-28 and in the series with A549 was > 50 µM each time.
What is called inhibition is the percentage by which the read-out fell short of the control. A higher inhibition goes with a response far below the control. The molecule `CC(=O)O[C@H]1C(=O)[C@@]2(C)[C@H]([C@H](OC(=O)c3ccccc3)[C@]3(O)C[C@H](OC(=O)[C@H](O)[C@@H](NC(=O)c4ccccc4)c4ccccc4)C(C)=C1C3(C)C)[C@]1(OC(C)=O)CO[C@@H]1C[C@@H]2O` returned an inhibition at Tubulin (Homo sapiens) of 60%.
In the case of `CCn1cc(-c2cc(/N=C3/NC(=O)CS3)n(-c3ccc(Cl)cc3)n2)c2ccccc21`, the IC50 was > 50 µM in the series with B16-F10, 37.9 µM with HCT-116, 29.7 µM in the series with SK-MEL-28 and 38.7 µM with A549. Also, the half-inhibitory concentration (IC50) at 48 h in series [1] was > 50 µM.
`Cn1cc(-c2cc(/N=C3/NC(=O)CS3)n(-c3ccc(C#N)cc3)n2)c2cc(Br)ccc21`: the IC50 with B16-F10 was 10.6 µM; in the series with HCT-116, 37.3 µM; in the series on SK-MEL-28 it was > 50 µM; in the series with A549, > 50 µM.
For the molecule `CCc1ccccc1-n1nc(-c2cn(CC)c3ccc(OC)cc23)cc1/N=C1/NC(=O)CS1`, the IC50 was > 50 µM in the series with B16-F10, 45.8 µM with HCT-116, 26.8 µM in the series with SK-MEL-28 and 24.2 µM with A549.
With `COc1ccc2[nH]cc(-c3cc(/N=C4/NC(=O)CS4)n(-c4cccc(Cl)c4)n3)c2c1`, the 50% inhibitory concentration (IC50) with B16-F10 is > 50 µM; with HCT-116, 10.8 µM; in the series with SK-MEL-28 it was 6.22 µM; in the series on A549 it was 22.6 µM. Moreover, in series [1], the half-inhibitory concentration (IC50) at 48 h amounted to 21.7 µM.
With `COc1ccc2[nH]cc(-c3cc(/N=C4/NC(=O)CS4)n(-c4ccc(Cl)cc4)n3)c2c1`, the IC50 in the series with B16-F10 is 39.4 µM; in the series with HCT-116, 11.2 µM; with SK-MEL-28, 11.3 µM; in the series on A549 it was 20.9 µM.
As to `CCc1ccccc1-n1nc(-c2cn(CC)c3ccc(Br)cc23)cc1/N=C1/NC(=O)CS1`, the IC50 in the series on B16-F10 is > 50 µM; in the series with HCT-116, > 50 µM; with SK-MEL-28, 34.3 µM; in the series with A549, 33.9 µM.
Consider `CCn1cc(-c2cc(/N=C3/NC(=O)CS3)n(-c3cccc(Cl)c3)n2)c2cc(Br)ccc21`, for which the concentration for half-maximal inhibition (IC50) in the series with B16-F10 was > 50 µM; in the series with HCT-116, > 50 µM; with SK-MEL-28 it was 31.4 µM; in the series with A549, > 50 µM.
As to `CCn1cc(-c2cc(/N=C3/NC(=O)CS3)n(-c3ccc(C#N)cc3)n2)c2cc(Br)ccc21`, the half-inhibitory concentration (IC50) is 11 µM in the series on B16-F10, > 50 µM in the series with HCT-116, 32.1 µM with SK-MEL-28 and 36.6 µM with A549.
Taken in the same sequence, the figures for `Cn1cc(-c2cc(/N=C3/NC(=O)CS3)n(-c3cccc(Cl)c3)n2)c2cc(Br)ccc21` were 26 µM, 20.7 µM, 17 µM and 32.8 µM.
Taken in the same sequence, the figures for `CCc1ccccc1-n1nc(-c2cn(C)c3ccccc23)cc1/N=C1/NC(=O)CS1` were > 50 µM, > 50 µM, 49.9 µM and 39.1 µM.
As to `N#Cc1ccc(-n2nc(-c3c[nH]c4ccccc34)cc2/N=C2/NC(=O)CS2)cc1`, the half-maximal inhibitory concentration (IC50) with B16-F10 is > 50 µM; with HCT-116, > 50 µM; in the series with SK-MEL-28, 25.4 µM; in the series with A549, 34 µM.
For the molecule `CCn1cc(-c2cc(/N=C3/NC(=O)CS3)n(-c3ccc(Cl)cc3)n2)c2cc(Br)ccc21`, the IC50 in the series on B16-F10 is 18.4 µM; in the series with HCT-116 it was > 50 µM; with SK-MEL-28 it was 24.9 µM; with A549, 33.7 µM.
Turning to `CCc1ccccc1-n1nc(-c2cn(C)c3ccc(OC)cc23)cc1/N=C1/NC(=O)CS1`, the IC50 is > 50 µM in the series with B16-F10, 34.1 µM with HCT-116, 28 µM in the series on SK-MEL-28 and > 50 µM in the series on A549. In addition, the IC50 at 48 h in series [1] was > 50 µM.
Take `O=C1CS/C(=N\c2cc(-c3c[nH]c4ccccc34)nn2-c2ccc(Cl)cc2)N1`: the IC50 in the series on B16-F10 is > 50 µM; in the series with HCT-116, 13.8 µM; in the series with SK-MEL-28, 12.8 µM; in the series on A549, 16.4 µM.
`COc1ccc2c(c1)c(-c1cc(/N=C3/NC(=O)CS3)n(-c3cccc(Cl)c3)n1)cn2C`: the half-maximal inhibitory concentration (IC50) in the series on B16-F10 was 23.4 µM; in the series on HCT-116, 22.2 µM; with SK-MEL-28 it was > 50 µM; in the series on A549, > 50 µM.
As to `O=C1CS/C(=N\c2cc(-c3c[nH]c4ccccc34)nn2-c2ccccc2)N1`, the IC50 was > 50 µM with B16-F10, > 50 µM in the series with HCT-116, 34 µM in the series with SK-MEL-28 and 22.5 µM in the series on A549. Further, in series [1], the IC50 at 48 h is > 50 µM.
As to `O=C1CS/C(=N\c2cc(-c3cn(Cc4ccccc4)c4ccccc34)nn2-c2cccc(Cl)c2)N1`, the IC50 in the series on B16-F10, with HCT-116, in the series on SK-MEL-28 and in the series with A549 was > 50 µM throughout. In addition, the IC50 at 48 h in series [1] was > 50 µM.
Turning to `Cn1cc(-c2cc(/N=C3/NC(=O)CS3)n(-c3ccc(Cl)cc3)n2)c2ccccc21`, the IC50 was > 50 µM with B16-F10, > 50 µM in the series on HCT-116, > 50 µM with SK-MEL-28 and 30.2 µM in the series with A549.
As for `CCn1cc(-c2cc(/N=C3/NC(=O)CS3)n(-c3ccc(Cl)cc3)n2)c2cc(OC)ccc21`, the 50% inhibitory concentration (IC50) with B16-F10 is 14.2 µM; in the series on HCT-116, > 50 µM; with SK-MEL-28, > 50 µM; in the series on A549 it was 48.1 µM. Moreover, in series [1], the 50% inhibitory concentration (IC50) at 48 h is > 50 µM.
Take `CCc1ccccc1-n1nc(-c2cn(CC)c3ccccc23)cc1/N=C1/NC(=O)CS1`: the half-maximal inhibitory concentration (IC50) was > 50 µM in the series on B16-F10, 19.8 µM in the series with HCT-116, > 50 µM in the series on SK-MEL-28 and 33 µM with A549.
As to `CCc1ccccc1-n1nc(-c2c[nH]c3ccc(OC)cc23)cc1/N=C1/NC(=O)CS1`, the half-maximal inhibitory concentration (IC50) in the series with B16-F10 was 10.8 µM; in the series with HCT-116, 18 µM; with SK-MEL-28, > 50 µM; with A549, 25.8 µM. Also, the 50% inhibitory concentration (IC50) at 48 h in series [1] is 32 µM.
As for `CCn1cc(-c2cc(/N=C3/NC(=O)CS3)n(-c3cccc(Cl)c3)n2)c2cc(OC)ccc21`, the IC50 in the series with B16-F10 is 36.4 µM; in the series on HCT-116, 14.8 µM; in the series on SK-MEL-28 it was > 50 µM; with A549 it was 16.9 µM.
`CCn1cc(-c2cc(/N=C3/NC(=O)CS3)n(-c3cccc(Cl)c3)n2)c2ccccc21`: the IC50 was 21.2 µM in the series with B16-F10, > 50 µM in the series with HCT-116, 26 µM in the series with SK-MEL-28 and 26 µM with A549.
Consider `Cn1cc(-c2cc(/N=C3/NC(=O)CS3)n(-c3ccc(Cl)cc3)n2)c2cc(Br)ccc21`, for which the half-inhibitory concentration (IC50) in the series with B16-F10 is 11.3 µM; in the series with HCT-116, 13.5 µM; with SK-MEL-28 it was 26.9 µM; with A549 it was 19.2 µM. Besides, in series [1], the IC50 at 48 h is > 50 µM.
Taken in the same sequence, the figures for `CCc1ccccc1-n1nc(-c2cn(Cc3ccccc3)c3ccccc23)cc1/N=C1/NC(=O)CS1` were > 50 µM, 35.8 µM, 33.8 µM, 36.5 µM and 27.4 µM.
